Assay results reported in ChEMBL document CHEMBL3098102, “1,2,3-Triazole-derived naphthalimides as a novel type of potential antimicrobial agents: synthesis, antimicrobial activity, interaction with calf thymus DNA and human serum albumin” (Bioorg Med Chem Lett, 2014).
≈ marks a conversion by molar mass, not a printed value. Calls of active or inactive are those of the source. The calls are words filed in the database; no cut-off is given here.

Legend:
Aspergillus flavus [1] = test: Antimicrobial activity against Aspergillus flavus after 24 hrs by two-fold serial dilution method; format: functional
Procedure, shortened: (§1)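 MIC read by broth microdilution in microdilution plates.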

Staphylococcus aureus [2] = test: Antimicrobial activity against methicillin-resistant Staphylococcus aureus N315 after 24 hrs by two-fold serial dilution method; format: functional; details: N315, 24 h
Aspergillus flavus [3] = test: Ratio of fluconazole MIC to compound MIC for Aspergillus flavus after 24 hrs by two-fold serial dilution method; format: functional
Staphylococcus aureus [4] = test: Antimicrobial activity against Staphylococcus aureus ATCC 25923 after 24 hrs by two-fold serial dilution method; format: functional; details: ATCC 25923, 24 h
Micrococcus luteus = test: Antimicrobial activity against Micrococcus luteus ATCC 4698 after 24 hrs by two-fold serial dilution method; format: functional; details: ATCC 4698, 24 h
Shigella dysenteriae = test: Antimicrobial activity against Shigella dysenteriae after 24 hrs by two-fold serial dilution method; format: functional
Escherichia coli [5] = test: Antimicrobial activity against Escherichia coli DH52 after 24 hrs by two-fold serial dilution method; format: functional; details: DH52, 24 h
Pseudomonas aeruginosa = test: Antimicrobial activity against Pseudomonas aeruginosa after 24 hrs by two-fold serial dilution method; format: functional; procedure, shortened: as §1
Bacillus subtilis = test: Antimicrobial activity against Bacillus subtilis after 24 hrs by two-fold serial dilution method; format: functional; procedure, shortened: as §1
[6] = Antimicrobial activity against Bacillus proteus after 24 hrs by two-fold serial dilution method; format: functional; procedure, shortened: as §1
Candida albicans = test: Antimicrobial activity against Candida albicans after 24 hrs by two-fold serial dilution method; format: functional; procedure, shortened: as §1
Saccharomyces cerevisiae = test: Antimicrobial activity against Saccharomyces cerevisiae by two-fold serial dilution method; format: functional; procedure, shortened: as §1
Escherichia coli [7] = test: Ratio of chloromycin MIC to compound MIC for Escherichia coli DH52 after 24 hrs by two-fold serial dilution method; format: functional
DNA [8] = test: Binding affinity to calf thymus DNA by UV-vis spectroscopy; format: nucleic-acid assay; details: Bos taurus
Procedure, shortened: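 UV-vis absorption spectra of calf thymus DNA recorded with increasing concentrations of test compound. The DNA band at 260 nm was monitored for changes in intensity and wavelength.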

DNA [9] = test: Competitive binding affinity to calf thymus DNA at 0.25 to 2 x 10^-5 mol/L by UV spectroscopy in presence of neutral red; format: nucleic-acid assay; details: Bos taurus

For `CCCCCCCCn1cc(CN(Cc2cn(CCCCCCCC)nn2)N2C(=O)c3cccc4c(Br)ccc(c34)C2=O)nn1`, the MIC (Aspergillus flavus [1]) was 16 µg/mL (≈ 23.6 µM), the MIC (Staphylococcus aureus [2]) was > 512 µg/mL and the Ratio (Aspergillus flavus [3]) was 16. The MIC (Staphylococcus aureus [4]) was > 512 µg/mL, the MIC (Micrococcus luteus) was > 512 µg/mL and the MIC (Shigella dysenteriae) was > 512 µg/mL. The MIC (Escherichia coli [5]) was 512 µg/mL (≈ 756 µM), the MIC (Pseudomonas aeruginosa) was 512 µg/mL (≈ 756 µM) and the MIC (Bacillus subtilis) was > 512 µg/mL. The MIC [6] was > 512 µg/mL, the MIC (Candida albicans) was > 512 µg/mL and the MIC (Saccharomyces cerevisiae) was > 512 µg/mL.

For `Cl.Cl.Cl.Cl.O=C1c2cccc3c(Br)ccc(c23)C(=O)N1N(Cc1cn(Cc2ccccc2Cl)nn1)Cc1cn(Cc2ccccc2Cl)nn1`, the MIC (Aspergillus flavus [1]) was > 512 µg/mL, the MIC (Staphylococcus aureus [2]) was 512 µg/mL and the MIC (Staphylococcus aureus [4]) was > 512 µg/mL. For the same molecule, the MIC (Micrococcus luteus) was 128 µg/mL, the MIC (Shigella dysenteriae) was > 512 µg/mL and the MIC (Escherichia coli [5]) was 4 µg/mL. For the same molecule, the MIC (Pseudomonas aeruginosa) was > 512 µg/mL, the MIC (Bacillus subtilis) was > 512 µg/mL and the MIC [6] was > 512 µg/mL. The MIC (Candida albicans) was 64 µg/mL, the MIC (Saccharomyces cerevisiae) was > 512 µg/mL and the Ratio (Escherichia coli [7]) was 2.

In the case of `O=C1c2cccc3c(Br)ccc(c23)C(=O)N1N(Cc1cn(Cc2ccc(Cl)cc2Cl)nn1)Cc1cn(Cc2ccc(Cl)cc2Cl)nn1`, the MIC (Aspergillus flavus [1]) is reported as 32 µg/mL (≈ 41.5 µM), the MIC (Staphylococcus aureus [2]) is reported as > 512 µg/mL and the MIC (Staphylococcus aureus [4]) is reported as > 512 µg/mL. The MIC (Micrococcus luteus) was 256 µg/mL (≈ 332 µM), the MIC (Shigella dysenteriae) was > 512 µg/mL and the MIC (Escherichia coli [5]) was 8 µg/mL (≈ 10.4 µM). For the same molecule, the MIC (Pseudomonas aeruginosa) was > 512 µg/mL, the MIC (Bacillus subtilis) was > 512 µg/mL and the MIC [6] was > 512 µg/mL. For the same molecule, the MIC (Candida albicans) was > 512 µg/mL, the MIC (Saccharomyces cerevisiae) was > 512 µg/mL and the Ratio (Escherichia coli [7]) was 2.

For `O=C1c2cccc3c(Br)ccc(c23)C(=O)N1N(Cc1cn(Cc2ccc(Cl)c(Cl)c2)nn1)Cc1cn(Cc2ccc(Cl)c(Cl)c2)nn1` [listing 1 of 2 here], the MIC (Aspergillus flavus [1]) was > 512 µg/mL, the MIC (Staphylococcus aureus [2]) was > 512 µg/mL and the MIC (Staphylococcus aureus [4]) was > 512 µg/mL. The MIC (Micrococcus luteus) was > 512 µg/mL, the MIC (Shigella dysenteriae) was > 512 µg/mL and the MIC (Escherichia coli [5]) was 1 µg/mL (≈ 1.3 µM). The MIC (Pseudomonas aeruginosa) was 256 µg/mL (≈ 332 µM), the MIC (Bacillus subtilis) was > 512 µg/mL and the MIC [6] was 512 µg/mL (≈ 664 µM). For the same molecule, the MIC (Candida albicans) was 256 µg/mL (≈ 332 µM), the MIC (Saccharomyces cerevisiae) was 64 µg/mL (≈ 83 µM) and the Ratio (Escherichia coli [7]) was 2.

With `Cl.Cl.Cl.Cl.Cl.Cl.O=C1c2cccc3c(Br)ccc(c23)C(=O)N1N(Cc1cn(Cc2ccc(Cl)c(Cl)c2)nn1)Cc1cn(Cc2ccc(Cl)c(Cl)c2)nn1` the MIC (Aspergillus flavus [1]) was > 512 µg/mL, the MIC (Staphylococcus aureus [2]) was 256 µg/mL and the MIC (Staphylococcus aureus [4]) was 256 µg/mL. The MIC (Micrococcus luteus) was 512 µg/mL, the MIC (Shigella dysenteriae) was > 512 µg/mL and the MIC (Escherichia coli [5]) was 0.5 µg/mL. It also gave an MIC (Pseudomonas aeruginosa) of 256 µg/mL, an MIC (Bacillus subtilis) of 512 µg/mL and an MIC [6] of 256 µg/mL. It also gave an MIC (Candida albicans) of 256 µg/mL, an MIC (Saccharomyces cerevisiae) of 32 µg/mL and a Ratio (Escherichia coli [7]) of 2.

With `O=C1c2cccc3c(Br)ccc(c23)C(=O)N1N(Cc1cn(Cc2ccccc2Cl)nn1)Cc1cn(Cc2ccccc2Cl)nn1` the MIC (Aspergillus flavus [1]) was > 512 µg/mL, the MIC (Staphylococcus aureus [2]) was 512 µg/mL (≈ 729 µM) and the MIC (Staphylococcus aureus [4]) was > 512 µg/mL. The MIC (Micrococcus luteus) was 128 µg/mL (≈ 182 µM), the MIC (Shigella dysenteriae) was > 512 µg/mL and the MIC (Escherichia coli [5]) was 4 µg/mL (≈ 5.69 µM). The MIC (Pseudomonas aeruginosa) was > 512 µg/mL, the MIC (Bacillus subtilis) was > 512 µg/mL and the MIC [6] was > 512 µg/mL. The MIC (Candida albicans) was 64 µg/mL (≈ 91.1 µM), the MIC (Saccharomyces cerevisiae) was > 512 µg/mL and the Ratio (Escherichia coli [7]) was 2.

With `O=C1c2cccc3c(Br)ccc(c23)C(=O)N1N(Cc1cn(Cc2ccc(Cl)cc2)nn1)Cc1cn(Cc2ccc(Cl)cc2)nn1` the MIC (Aspergillus flavus [1]) was > 512 µg/mL, the MIC (Staphylococcus aureus [2]) was > 512 µg/mL and the MIC (Staphylococcus aureus [4]) was > 512 µg/mL. For the same molecule, the MIC (Micrococcus luteus) was 64 µg/mL (≈ 91.1 µM), the MIC (Shigella dysenteriae) was 256 µg/mL (≈ 364 µM) and the MIC (Escherichia coli [5]) was 2 µg/mL (≈ 2.85 µM). For the same molecule, the MIC (Pseudomonas aeruginosa) was 512 µg/mL (≈ 729 µM), the MIC (Bacillus subtilis) was 256 µg/mL (≈ 364 µM) and the MIC [6] was > 512 µg/mL. For the same molecule, the MIC (Candida albicans) was > 512 µg/mL, the MIC (Saccharomyces cerevisiae) was > 512 µg/mL and the Ratio (Escherichia coli [7]) was 2.

With `O=C1c2cccc3c(Br)ccc(c23)C(=O)N1N(Cc1cn(Cc2ccc(Cl)c(Cl)c2)nn1)Cc1cn(Cc2ccc(Cl)c(Cl)c2)nn1` [listing 2 of 2 here] the K (DNA [8]) was 2.34 ×10⁴ L/mol and the Activity (DNA [9]) was “Active”.

In the case of `CCCCCCCCn1cc(CN(Cc2cn(CCCCCCCC)nn2)N2C(=O)c3cccc4c(Br)ccc(c34)C2=O)nn1.Cl.Cl`, the MIC (Aspergillus flavus [1]) is reported as 16 µg/mL, the MIC (Staphylococcus aureus [2]) is reported as > 512 µg/mL and the Ratio (Aspergillus flavus [3]) is reported as 16. The MIC (Staphylococcus aureus [4]) was > 512 µg/mL, the MIC (Micrococcus luteus) was > 512 µg/mL and the MIC (Shigella dysenteriae) was > 512 µg/mL. For the same molecule, the MIC (Escherichia coli [5]) was 512 µg/mL, the MIC (Pseudomonas aeruginosa) was 512 µg/mL and the MIC (Bacillus subtilis) was > 512 µg/mL. The MIC [6] was 512 µg/mL, the MIC (Candida albicans) was > 512 µg/mL and the MIC (Saccharomyces cerevisiae) was > 512 µg/mL.
